Measured values published in ChEMBL document CHEMBL3792351, “Synthesis and anti-inflammatory activity evaluation of a novel series of 6-phenoxy-[1,2,4]triazolo[3,4-a]phthalazine-3-carboxamide derivatives” (Bioorg Med Chem Lett, 2016).
Active and inactive are the calls of the source. The calls are words filed in the database; no cut-off is given here.

Columns and labels:
HeLa [1] = assay: Inhibition of TNFalpha-induced NFkappaB (unknown origin) activation expressed in human HeLa cells at 100 uM pre-incubated for 8 hrs followed by stimulation with TNFalpha for 8 hrs by luciferase reporter assay; format: cell-based
In short: (§1)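 HeLa cells transiently transfected 48 h with NF-κB-dependent luciferase reporter, pretreated 8 h with compounds (100 μM screen or indicated concentrations), then TNF-α (10 ng/ml) 8 h; luciferase activity read. Mean ± standard deviation, three independent experiments; compared with TNF-α-stimulated cells.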

HeLa [2] = assay: Inhibition of TNFalpha-induced NFkappaB (unknown origin) activation expressed in human HeLa cells pre-incubated for 8 hrs followed by stimulation with TNFalpha for 8 hrs by luciferase reporter assay; format: cell-based; in short: as §1
HeLa [3] = assay: Cytotoxicity against human HeLa cells assessed as cell viability at 100 uM after 24 hrs by MTT assay; format: cell-based
In short: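 HeLa cells treated with compounds at indicated concentrations for 24 h; viability by MTT. Mean ± standard deviation of three independent experiments.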

Mus musculus [4] = assay: Antiinflammatory activity in Kunming mouse assessed as inhibition of xylene-induced ear edema at 100 mg/kg, po administered 1 hr before xylene challenge measured after 30 mins relative to vehicle treated control; format: functional
Mus musculus [5] = assay: Antiinflammatory activity in Kunming mouse assessed as inhibition of xylene-induced ear edema at 100 mg/kg, po administered 5 hrs before xylene challenge measured after 30 mins relative to vehicle treated control; format: functional
Mus musculus [6] = assay: Antiinflammatory activity in Kunming mouse assessed as inhibition of xylene-induced ear edema at 100 mg/kg, po administered 6 hrs before xylene challenge measured after 30 mins relative to vehicle treated control; format: functional
Mus musculus [7] = assay: Antiinflammatory activity in Kunming mouse assessed as inhibition of xylene-induced ear edema at 100 mg/kg, po administered 3 hrs before xylene challenge measured after 30 mins relative to vehicle treated control; format: functional
Mus musculus [8] = assay: Antiinflammatory activity in Kunming mouse assessed as inhibition of xylene-induced ear edema at 100 mg/kg, ip administered 0.5 hrs before xylene challenge measured after 30 mins relative to vehicle treated control; format: functional
In short: (§2)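 Xylene-induced ear edema, Kunming mice (18-22 g), 8 per group; drug-treated, indomethacin and normal control groups; single i.p. dose. Edema reported in mg (mean ± SEM), inhibition rate (%) vs DMSO vehicle group; p<0.05 vs vehicle.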

Mus musculus [9] = assay: Antiinflammatory activity in Kunming mouse assessed as inhibition of xylene-induced ear edema at 100 mg/kg, po administered 4 hrs before xylene challenge measured after 30 mins relative to vehicle treated control; format: functional
Mus musculus [10] = assay: Antiinflammatory activity in Kunming mouse assessed as inhibition of xylene-induced ear edema at 100 mg/kg, po administered 2 hrs before xylene challenge measured after 30 mins relative to vehicle treated control; format: functional
Mus musculus [11] = assay: Antiinflammatory activity in Kunming mouse assessed as inhibition of xylene-induced ear edema at 50 mg/kg, po administered 5 hrs before xylene challenge measured after 30 mins relative to vehicle treated control; format: functional
In short: (§3)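 Kunming mice (18-22 g), xylene ear edema; compound given orally at 1, 2, 3, 4, 5 or 6 h before xylene application. Inhibition (%) vs vehicle control group at the corresponding time; p<0.05 vs vehicle.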

Mus musculus [12] = assay: Antiinflammatory activity in Kunming mouse assessed as inhibition of xylene-induced ear edema at 50 mg/kg, po administered 6 hrs before xylene challenge measured after 30 mins relative to vehicle treated control; format: functional; in short: as §3
Mus musculus [13] = assay: Antiinflammatory activity in Kunming mouse assessed as inhibition of xylene-induced ear edema at 50 mg/kg, po administered 3 hrs before xylene challenge measured after 30 mins relative to vehicle treated control; format: functional; in short: as §3
Mus musculus [14] = assay: Antiinflammatory activity in Kunming mouse assessed as inhibition of xylene-induced ear edema at 50 mg/kg, po administered 2 hrs before xylene challenge measured after 30 mins relative to vehicle treated control; format: functional; in short: as §3
Mus musculus [15] = assay: Antiinflammatory activity in Kunming mouse assessed as inhibition of xylene-induced ear edema at 50 mg/kg, po administered 1 hr before xylene challenge measured after 30 mins relative to vehicle treated control; format: functional; in short: as §3
Mus musculus [16] = assay: Antiinflammatory activity in Kunming mouse assessed as inhibition of xylene-induced ear edema at 50 mg/kg, po administered 4 hrs before xylene challenge measured after 30 mins relative to vehicle treated control; format: functional; in short: as §3
Mus musculus [17] = assay: Antiinflammatory activity in Kunming mouse assessed as inhibition of xylene-induced ear edema at 50 mg/kg, ip administered 0.5 hrs before xylene challenge measured after 30 mins relative to vehicle treated control; format: functional; in short: as §2

**Q.** Which inhibition (HeLa [1]) does the source give for `Cc1ccc(Oc2nn3c(C(N)=O)nnc3c3ccccc23)cc1` here?
**A.** Active

**Q.** Which inhibition (HeLa [1]) does the source give for `COc1ccc(Oc2nn3c(C(N)=O)nnc3c3ccccc23)cc1` here?
**A.** Active

**Q.** For `NC(=O)c1nnc2c3ccccc3c(Oc3ccc(Cl)cc3)nn12`, which inhibition (HeLa [1]) is on record?
**A.** Active

**Q.** For `NC(=O)c1nnc2c3ccccc3c(Oc3ccc(Br)cc3)nn12`, which inhibition (HeLa [1]) is on record?
**A.** Active

**Q.** For `NC(=O)c1nnc2c3ccccc3c(Oc3ccc(F)cc3)nn12`, which inhibition (HeLa [1]) is on record?
**A.** Active

**Q.** How did the inhibition (HeLa [2]) turn out when `NC(=O)c1nnc2c3ccccc3c(Oc3ccc(Cl)cc3Cl)nn12` was run?
**A.** Dose-dependent effect

**Q.** And the Activity (HeLa [3])?
**A.** Toxic

**Q.** And the inhibition (HeLa [1])?
**A.** Active

**Q.** Which inhibition in vivo at 100 mg/kg (Mus musculus [4]) does the source give for `COc1ccc2c(c1)c(CC(=O)O)c(C)n2C(=O)c1ccc(Cl)cc1` [INDOMETHACIN] here?
**A.** 19.1%

**Q.** And the inhibition in vivo at 100 mg/kg (Mus musculus [5])?
**A.** 53.5%

**Q.** And the inhibition in vivo at 100 mg/kg (Mus musculus [6])?
**A.** 29.6%

**Q.** What about the inhibition in vivo at 100 mg/kg (Mus musculus [7]) of the same compound?
**A.** 27.7%

**Q.** What about the inhibition in vivo at 100 mg/kg (Mus musculus [8]) of the same compound?
**A.** 59.2%

**Q.** What about the inhibition in vivo at 100 mg/kg (Mus musculus [9]) of the same compound?
**A.** 63.4%

**Q.** And the inhibition in vivo at 100 mg/kg (Mus musculus [10])?
**A.** 22.5%

**Q.** `NC(=O)c1nnc2c3ccccc3c(Oc3ccccc3F)nn12` was tested. Which inhibition (HeLa [1]) did it give?
**A.** Active

**Q.** Which inhibition in vivo at 50 mg/kg (Mus musculus [11]) does the source give for `Cc1cccc(Oc2nn3c(C(N)=O)nnc3c3ccccc23)c1` here?
**A.** 22.4%

**Q.** What about the inhibition in vivo at 50 mg/kg (Mus musculus [12]) of the same compound?
**A.** 8.19%

**Q.** And the inhibition in vivo at 50 mg/kg (Mus musculus [13])?
**A.** 22.7%

**Q.** What about the inhibition (HeLa [2]) of the same compound?
**A.** Dose-dependent effect

**Q.** And the Activity (HeLa [3])?
**A.** Non-toxic

**Q.** And the inhibition in vivo at 50 mg/kg (Mus musculus [14])?
**A.** 8.92%

**Q.** And the inhibition in vivo at 50 mg/kg (Mus musculus [15])?
**A.** 5.63%

**Q.** And the inhibition (HeLa [1])?
**A.** Active

**Q.** And the inhibition in vivo at 50 mg/kg (Mus musculus [16])?
**A.** 38.9%

**Q.** What about the inhibition in vivo at 50 mg/kg (Mus musculus [17]) of the same compound?
**A.** 58.2%

**Q.** `NC(=O)c1nnc2c3ccccc3c(Oc3cccc(F)c3)nn12` was tested. Which inhibition (HeLa [1]) did it give?
**A.** Active

**Q.** Which inhibition (HeLa [1]) does the source give for `NC(=O)c1nnc2c3ccccc3c(Oc3cccc(Cl)c3)nn12` here?
**A.** Active

**Q.** Which inhibition (HeLa [1]) does the source give for `Cc1ccccc1Oc1nn2c(C(N)=O)nnc2c2ccccc12` here?
**A.** Active

**Q.** `Cc1cccc2c3c(ccc12)C1=C(C(=O)C3=O)[C@@H](C)CO1` was tested. Which inhibition (HeLa [1]) did it give?
**A.** Active
